Experiments:
[1] = target: T1, Endothelin receptor type B (Sus scrofa, UniProt P35463); experiment: Inhibitory activity was evaluated against ET- B Binding to Endothelin B receptor from porcine cerebellar membranes
T1 sequence (P35463 whole entry): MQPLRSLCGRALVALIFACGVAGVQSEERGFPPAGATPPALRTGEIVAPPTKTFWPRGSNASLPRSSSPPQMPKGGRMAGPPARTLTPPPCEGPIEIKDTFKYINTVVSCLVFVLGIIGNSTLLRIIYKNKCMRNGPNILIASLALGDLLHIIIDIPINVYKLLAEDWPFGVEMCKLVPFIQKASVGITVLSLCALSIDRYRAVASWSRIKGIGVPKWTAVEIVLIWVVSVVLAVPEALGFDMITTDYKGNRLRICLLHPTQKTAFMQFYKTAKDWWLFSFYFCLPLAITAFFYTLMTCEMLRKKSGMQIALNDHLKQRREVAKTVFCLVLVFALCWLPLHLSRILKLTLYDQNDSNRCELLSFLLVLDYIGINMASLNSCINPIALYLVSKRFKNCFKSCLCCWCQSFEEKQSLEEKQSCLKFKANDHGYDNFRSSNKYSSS

[2] = system: MMQ; experiment: Inhibitory activity was evaluated by measuring the PI hydrolysis in MMQ cell line; format: functional, cell-based, Rattus norvegicus
Procedure, shortened: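 MMQ cells (0.4 × 10⁶ cells/mL) labeled 16 h with 10 µCi/mL [³H]myoinositol in RPMI, PBS-washed, then held 60 min in buffer A with protease inhibitors and 10 mM LiCl. Compound pre-incubated 5 min, then 1 nM ET-1 challenge for 30 min at 37 °C, stopped with chloroform-methanol. Total inositol phosphates extracted and taken from the aqueous phase by AG1-X8 anion-exchange batch chromatography.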

[3] = target: T2, Endothelin-1 receptor (Rattus norvegicus, UniProt P26684); experiment: Inhibitory activity was evaluated against ET- A Binding to Endothelin A receptor in MMQ cell homogenates; format: cell-free
T2 sequence (P26684 whole entry): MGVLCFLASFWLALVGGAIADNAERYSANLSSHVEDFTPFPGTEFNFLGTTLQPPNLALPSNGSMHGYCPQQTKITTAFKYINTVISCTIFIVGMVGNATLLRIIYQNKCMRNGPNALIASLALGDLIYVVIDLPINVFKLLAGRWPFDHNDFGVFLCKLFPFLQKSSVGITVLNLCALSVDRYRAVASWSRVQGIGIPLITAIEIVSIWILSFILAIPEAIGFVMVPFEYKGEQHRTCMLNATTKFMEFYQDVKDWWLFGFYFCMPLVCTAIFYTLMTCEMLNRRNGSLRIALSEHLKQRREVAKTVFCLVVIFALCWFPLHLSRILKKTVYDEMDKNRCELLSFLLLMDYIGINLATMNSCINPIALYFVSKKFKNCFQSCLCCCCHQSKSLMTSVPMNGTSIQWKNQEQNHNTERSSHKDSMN

Row | Compound | IC50 [1] | IC50 ([2]; Rattus norvegicus, MMQ) | IC50 [3] | IC50 ([2]; mmq)
1 | Cc1[nH]c([C@@H](Cc2c[nH]c3ccccc23)NC(=O)[C@H](CC(C)C)NC(=O)N2CCCCCC2)nc1C(=O)O | > 100000 nM | 780 nM |  | 
2 | Cc1oc([C@@H](Cc2c[nH]c3ccccc23)NC(=O)[C@H](CC(C)C)NC(=O)NCc2ccccc2)nc1C(=O)O | 96000 nM |  | 8700 nM | 
3 | Cc1[nH]c([C@@H](Cc2cn(C)c3ccccc23)NC(=O)[C@H](CC(C)C)NC(=O)NC2CCC(O)CC2)nc1C(=O)O (some centres not stated) | > 100000 nM |  | 110 nM | 
4 | Cc1[nH]c([C@@H](Cc2cn(C)c3ccccc23)NC(=O)[C@H](CC(C)C)NC(=O)NC2CCCCC2)nc1C(=O)O | 34000 nM | 4.1 nM | 11 nM | 
5 | Cc1oc([C@@H](Cc2cn(C)c3ccccc23)NC(=O)[C@H](CC(C)C)NC(=O)NC2CCC(O)CC2)nc1C(=O)O (some centres not stated) | > 100000 nM |  | 2520 nM | 
6 | Cc1oc([C@@H](Cc2cn(C)c3ccccc23)NC(=O)[C@H](CC(C)C)NC(=O)Nc2ccccc2)nc1C(=O)O | 30000 nM | 53 nM | 16 nM | 
7 | Cc1oc([C@@H](Cc2c[nH]c3ccccc23)NC(=O)[C@H](CC(C)C)NC(=O)N2CCCCCC2)nc1C(=O)NCC(=O)O | > 100000 nM |  | 1900 nM | 
8 | Cc1oc([C@@H](Cc2c[nH]c3ccccc23)NC(=O)[C@H](CC(C)C)NC(=O)N2CCCCCC2)nc1CC(=O)O | > 100000 nM |  | 9600 nM | 
9 | CCN(CC)C(=O)N[C@@H](CC(C)C)C(=O)N[C@H](Cc1c[nH]c2ccccc12)c1nc(C(=O)O)c(C)[nH]1 | > 100000 nM |  | 1000 nM | 
10 | Cc1oc([C@@H](Cc2cn(C)c3ccccc23)NC(=O)[C@H](CC(C)C)NC(=O)NC2CCCC2)nc1C(=O)O | 99000 nM |  | 300 nM | 
11 | Cc1oc([C@@H](Cc2cn(C)c3ccccc23)NC(=O)[C@H](CC(C)C)NC(=O)N2CCc3ccccc32)nc1C(=O)O | 34000 nM | 3.6 nM | 5.9 nM | 
12 | CNC(=O)c1nc([C@@H](Cc2c[nH]c3ccccc23)NC(=O)[C@H](CC(C)C)NC(=O)N2CCCCCC2)oc1C | 65000 nM |  | 3000 nM | 
13 | Cc1[nH]c([C@@H](Cc2c[nH]c3ccccc23)NC(=O)[C@H](CC(C)C)NC(=O)NC2CCCCC2)nc1C(=O)O | > 100000 nM |  | 75 nM | 
14 | Cc1oc([C@@H](Cc2cn(C)c3ccccc23)NC(=O)[C@H](CC(C)C)NC(=O)NC2CCCCC2C)nc1C(=O)O (some centres not stated) | > 100000 nM |  | 650 nM | 
15 | Cc1[nH]c([C@@H](Cc2cn(C)c3ccccc23)NC(=O)[C@H](CC(C)C)NC(=O)NC2CCCCCC2)nc1C(=O)O | 42000 nM | 87 nM | 60 nM | 
16 | Cc1[nH]c([C@@H](Cc2cn(C)c3ccccc23)NC(=O)[C@H](CC(C)C)NC(=O)NC2CCCCC2C)nc1C(=O)O (some centres not stated) | 13000 nM |  | 18 nM | 
17 | Cc1[nH]c([C@@H](Cc2cn(C)c3ccccc23)NC(=O)[C@H](CC(C)C)NC(=O)Nc2ccccc2)nc1C(=O)O | 37000 nM | 1.3 nM | 7.6 nM | 
18 | Cc1oc([C@@H](Cc2c[nH]c3ccccc23)NC(=O)[C@H](CC(C)C)NC(=O)N2CCCCCC2)nc1C(=O)O | > 100000 nM | 4500 nM |  | 
19 | Cc1oc([C@@H](Cc2cn(C)c3ccccc23)NC(=O)[C@H](CC(C)C)NC(=O)N2CCOC23CCCCC3)nc1C(=O)O | 35000 nM | 6.1 nM | 5.7 nM | 
20 | Cc1[nH]c([C@@H](Cc2cn(C)c3ccccc23)NC(=O)[C@H](CC(C)C)NC(=O)NC2CCCC(C)C2)nc1C(=O)O (some centres not stated) | 22000 nM | 8.6 nM | 26 nM | 
21 | Cc1oc([C@@H](Cc2cn(C)c3ccccc23)NC(=O)[C@H](CC(C)C)NC(=O)N2CCCc3ccccc32)nc1C(=O)O | 66000 nM | 0.9 nM | 33 nM | 
22 | Cc1oc([C@@H](Cc2cn(C)c3ccccc23)NC(=O)[C@H](CC(C)C)NC(=O)Nc2ccccc2F)nc1C(=O)O | 2400 nM | 26 nM | 17 nM | 
23 | Cc1oc([C@@H](Cc2cn(C)c3ccccc23)NC(=O)[C@H](CC(C)C)NC(=O)NC2(C)CCCCC2)nc1C(=O)O | 56000 nM |  | 200 nM | 
24 | Cc1oc([C@@H](Cc2cn(C)c3ccccc23)NC(=O)[C@H](CC(C)C)NC(=O)Nc2cccc(F)c2)nc1C(=O)O | 55000 nM |  | 66 nM | 
25 | Cc1[nH]c([C@@H](Cc2cn(C)c3ccccc23)NC(=O)[C@H](CC(C)C)NC(=O)NC2CCCC2)nc1C(=O)O | 67000 nM | 43 nM | 37 nM | 
26 | Cc1oc([C@@H](Cc2cn(C)c3ccccc23)NC(=O)[C@H](CC(C)C)NC(=O)NC2CCCc3ccccc32)nc1C(=O)O (some centres not stated) | 48000 nM |  | 230 nM | 
27 | Cc1[nH]c([C@@H](Cc2cn(C)c3ccccc23)NC(=O)[C@H](CC(C)C)NC(=O)NC2CC3CCC2C3)nc1C(=O)O (stereo in doubt; 14o) | 8300 nM |  | 29 nM | 16 nM
28 | Cc1[nH]c([C@@H](Cc2cn(C)c3ccccc23)NC(=O)[C@H](CC(C)C)NC(=O)NC2CC3CCC2C3)nc1C(=O)O (stereo in doubt; 14p) | 9500 nM |  | 19 nM | 36 nM
29 | Cc1oc([C@@H](Cc2cn(C)c3ccccc23)NC(=O)[C@H](CC(C)C)NC(=O)NC2CC3CCC2C3)nc1C(=O)O (stereo in doubt; 15o) | 67000 nM |  | 800 nM | 
30 | Cc1oc([C@@H](Cc2cn(C)c3ccccc23)NC(=O)[C@H](CC(C)C)NC(=O)NC2CC3CCC2C3)nc1C(=O)O (stereo in doubt; 15p) | 26000 nM |  | 450 nM | 

— ChEMBL document CHEMBL1129498, “Azole endothelin antagonists. 2. Structure-activity studies” (J Med Chem, 1996)
